Shown are actives, neighbours in structure and some others; about 2.3% of the full set was active somewhere.
V1aR counter: agonists of human V1a receptor, primary screen, counter-screen for OXTR agonist project, fluorescence, CHO-V1R cells | AID 2797, 2010 | 320,000 compounds, 0.25% hits | Fluo-8 calcium fluorescence, agonist mode; 0% DMSO, 100% 3 nM vasopressin | activation, % at 3 µM;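 active means activation above the mean activation of all tested compounds plus 3 SD, per screening run, cut at about 20% in these data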;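 further: signal is peak over basal fluorescence ratio across a 100 second FLIPR read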
TAAR1 antagonist: human TAAR1 antagonists, primary screen, Fluo-8 calcium fluorescence, CHO RD-HGA16 cells | AID 624466, 2012 | inhibition, % at 3 µM | antagonist | 360,000 compounds, 1.5% hits | Trace amine-associated receptor 1 (Homo sapiens), Q96RJ0;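 active means inhibition above a per-plate cutoff, the mean inhibition of test compounds on that plate plus 3 SD, cut at about 49% in these data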
Target sequence (Q96RJ0 whole entry, looked up): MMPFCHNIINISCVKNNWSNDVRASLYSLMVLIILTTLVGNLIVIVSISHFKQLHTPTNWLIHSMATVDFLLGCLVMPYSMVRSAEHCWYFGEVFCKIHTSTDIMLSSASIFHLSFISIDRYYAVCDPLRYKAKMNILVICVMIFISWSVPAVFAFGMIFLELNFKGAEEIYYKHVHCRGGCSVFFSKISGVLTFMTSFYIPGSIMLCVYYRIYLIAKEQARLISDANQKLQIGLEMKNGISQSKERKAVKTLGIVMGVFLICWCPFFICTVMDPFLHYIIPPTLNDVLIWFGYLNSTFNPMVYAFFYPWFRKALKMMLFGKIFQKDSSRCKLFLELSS
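System: CHO RD-HGA16 cells bearing hTAAR1. Reagent: EC80 β-phenethylamine stimulus. Schedule: seeding 17-24 h prior, 75-min 37 °C, 30-min RT dye loading. Signal: Fluo-8 intracellular calcium dye fluorescence, real-time kinetic reads. Read-out: % inhibition from peak post-agonist over basal fluorescence ratio. Benchmarks: vehicle wells and EC80 agonist wells. Replicates: n of 1.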
OXTR agonist: human OXTR agonists, primary screen, fluorescence, CHO-OTR cells, Fluo-8 calcium. Oxytocin receptor (Homo sapiens), P30559. Fluo-8 calcium fluorescence; normalized: DMSO 0%, oxytocin 100%. activation, % at 3 µM. 320,000 compounds, 0.32% hits. AID 2435, 2010;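 active means activation above the mean of all tested compounds plus 3 SD, cutoff set per screening run, cut at about 20% in these data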;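 further: peak over basal fluorescence ratio from a 100 s FLIPR kinetic read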
Target sequence (P30559 whole entry, looked up): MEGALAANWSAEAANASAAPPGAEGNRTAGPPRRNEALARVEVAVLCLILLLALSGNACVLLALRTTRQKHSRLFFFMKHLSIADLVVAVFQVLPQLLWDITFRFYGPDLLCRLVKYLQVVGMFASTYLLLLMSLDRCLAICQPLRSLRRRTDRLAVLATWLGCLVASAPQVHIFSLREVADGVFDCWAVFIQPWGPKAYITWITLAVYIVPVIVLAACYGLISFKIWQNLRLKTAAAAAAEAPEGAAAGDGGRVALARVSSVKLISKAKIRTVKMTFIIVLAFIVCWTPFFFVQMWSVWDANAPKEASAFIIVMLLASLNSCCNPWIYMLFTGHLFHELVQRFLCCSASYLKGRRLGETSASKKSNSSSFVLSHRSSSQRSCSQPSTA
OXTR potentiator: human OXTR potentiators, primary screen, fluorescence, CHO-OTR cells, Fluo-8 calcium. Fluo-8 calcium fluorescence, potentiator mode; 0% = oxytocin EC15, 100% = EC100. activation, % at 3 µM. 320,000 compounds, 0.061% hits;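 active means activation above that plate's cutoff, the mean activation of tested compounds plus 3 SD, cut at about 6.6% in these data, passing the limit was not always enough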
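Material: human OTR in CHO cells. Compound: 3.0 µM, one dose. Timing: compound 6 min at room temperature before oxytocin, 100 s read. Evaluation: % activation of max/min ratio relative to oxytocin controls. Replication: single well per compound, singlicate. Signal: Fluo-8 calcium dye fluorescence.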
TAAR1 agonist: human TAAR1 agonists, primary screen, Fluo-8 calcium fluorescence, CHO RD-HGA16 cells; Trace amine-associated receptor 1 (Homo sapiens), Q96RJ0; vehicle wells 0%, saturating PEA agonist 100%; activation, % at 3 µM; 360,000 compounds, 0.99% hits;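 active means activation above the mean activation of all test compounds in the run plus 3 SD, cut at about 38% in these data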
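Signal – calcium-sensitive Fluo-8 signal, excitation 470-495, emission 515-575 nm · System – RD-HGA16 (CHO) cells co-expressing Gα16 and hTAAR1 · Incubation – 17-24 h seeding, 75 min 37 °C dye, 30 min RT · Compound dosing – 3 µM single concentration · Repeats – no replicates (n 1)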
Large screens that a line does not name were inactive; ! = not active in a repeat.

COc1ccc(C(C)=O)cc1COC(=O)CCNS(=O)(=O)c1ccc(C)c(C)c1	none
O=C(/C=C/c1ccc([N+](=O)[O-])cc1)OCC(=O)c1ccc[nH]1	none
CCn1c(N2CCN(S(=O)(=O)c3ccccc3C(F)(F)F)CC2)nc2ccccc21	none
NC(=O)c1cc(S(=O)(=O)NCCc2ccc(Cl)cc2)cs1	none
C=CCC[C@H](Cc1ccc(F)cc1)C(=O)OC[C@@H](C)NC(=O)[C@@H](CC=C)CC(=O)N[C@H](CO)Cc1ccccc1	TAAR1 antagonist 51
O=C(N/N=C/c1ccc(OC(=O)c2ccccc2)c([N+](=O)[O-])c1)c1ccc(O)cc1	TAAR1 antagonist 53
C[C@H](NC(=O)c1nc[nH]c1C(=O)N1CCN(C(=O)OC(C)(C)C)CC1)C(=O)OCc1ccccc1	none
CC(=O)c1ccccc1NC(=O)COC(=O)/C(=C/c1ccccc1)n1nnnc1C	none
Cc1ccc(OCCCCN2CCc3ccccc3C2)cc1	TAAR1 agonist 40.5
CN1CCN(c2cc(CNC[C@H]3O[C@@H](n4cnc5c(=O)[nH]c(N)nc54)[C@H](O)[C@@H]3O)ccc2F)CC1	none (no result: V1aR counter, OXTR agonist, OXTR potentiator)
CC1CN(Cc2cc(=O)n3ccsc3n2)CC(C)O1 (stereo not drawn)	TAAR1 agonist 40
CCOC(=O)c1c(C)[nH]c(C)c1C(=O)COC(=O)c1ccccc1O	none
CCOC(=O)NNC(=O)NCCCCCCNC(=O)NNC(=O)OCC	none
N#CC(C#N)=C1C=C2C=C(N3CCCCC3)CCC2CC1 (stereo not drawn)	V1aR counter 617, OXTR agonist 921 (no result: TAAR1 antagonist, TAAR1 agonist)
C=CCN1C[C@@H](COCc2ccccc2)OCCS1(=O)=O	none (no result: V1aR counter, OXTR agonist, OXTR potentiator)
COc1ccc(C)cc1NC(=O)COC(=O)c1ccccc1SCC(=O)N1CCCC1	none
S=c1sc2c(Cl)ncnc2n1-c1ccccc1	TAAR1 antagonist 54 (no result: V1aR counter, OXTR agonist, OXTR potentiator)
Cc1[nH][nH]c(=O)c1C(c1ccc(-c2ccc(Cl)c(Cl)c2)o1)c1c(C)[nH][nH]c1=O	TAAR1 antagonist 104.7
O=C(C(=O)N1CCN(c2ccc([N+](=O)[O-])cc2)CC1)c1cn(CC(=O)N2CCOCC2)c2ccccc12	none
CSc1ccc(C2c3[nH]c4ccccc4c3CCN2C(=O)c2ccnn2C)cc1 (stereo not drawn)	TAAR1 antagonist 49
CC(C)c1ccc(C2(C)NC(=O)N(C(C)C(=O)Nc3ccc(N4CCOCC4)cc3)C2=O)cc1 (stereo not drawn)	none (no result: V1aR counter, OXTR agonist, OXTR potentiator)
OCc1ccccc1-c1cnc2sc(NCc3ccc(F)cc3)nn12	none (no result: V1aR counter, OXTR agonist, OXTR potentiator)
O=c1c(NCCc2ccc(Cl)cc2)c(-c2ccccc2)c1=O	TAAR1 agonist 42.1
CCCCC[C@@H](C)N1C[C@@H](COCc2ccccc2)Oc2cc(N3CCC[C@H]3C(N)=O)ccc2S1(=O)=O	none (no result: V1aR counter, OXTR agonist, OXTR potentiator)
O=C(NCc1ccccc1C(F)(F)F)c1cccc2c1C(=O)c1ccc(N3CCOCC3)cc1S2(=O)=O	TAAR1 antagonist 56
C=CCC[C@H](Cc1ccc(F)cc1)C(=O)OC[C@@H](NC(=O)[C@@H](CC=C)CC(=O)N[C@@H](CO)Cc1ccccc1)C(C)(C)C	TAAR1 antagonist 51
Cc1ccc(S(=O)(=O)N2[C@@H](c3cccc(Cl)c3)C(C(=O)O)=CC[C@H]2c2ccc(Cl)cc2)cc1	TAAR1 antagonist 52
Cc1ccccc1C(=O)N1CCN(c2ccc(NC(=S)NC(=O)c3ccco3)cc2)CC1	TAAR1 antagonist 62
C[C@H](CO)N1C[C@H](C)[C@@H](CN(C)C(=O)Nc2ccccc2)Oc2c(NC(=O)Nc3ccccc3)cccc2C1=O	TAAR1 antagonist 49.6
O=C(NCc1cc(C(F)(F)F)ccc1Cl)c1cccc2c1C(=O)c1ccc(N3CCC(N4CCCCC4)CC3)cc1S2(=O)=O	TAAR1 antagonist 59 (no result: V1aR counter, OXTR agonist, OXTR potentiator)
C=CCC[C@@H](Cc1ccc(F)cc1)C(=O)OC[C@@H]1CCCN1C(=O)[C@H](CC=C)CC(=O)N[C@H](CO)Cc1ccccc1	none
COc1ccccc1CNC(=O)COc1ccccc1C(=O)c1cnn(-c2ccccc2)c1	TAAR1 antagonist 57
CN(C[C@H](Cc1ccccc1)N(C[C@@H](Cc1cccc2ccccc12)N(CCc1ccccc1)N=O)N=O)N=O	TAAR1 agonist 41
CC1(C)C[C@H]2C3=CCC4[C@@]5(C)CC[C@H](O[C@@H]6O[C@H](C(=O)O)[C@@H](O)[C@H](O)[C@H]6O)[C@@](C)(CO)C5CC[C@@]4(C)[C@]3(C)C[C@H](O)[C@@]2(CO)[C@@H](O)[C@@H]1O (stereo partly drawn)	none
CC1=NNC(=O)C1CCC(=O)N/N=C/c1c(Cl)cccc1Cl (stereo not drawn)	none
CNC(=O)Nc1ccc(S(N)(=O)=O)cc1	none
Cc1cccc2c(Cl)cc(=O)[nH]c12	none (no result: V1aR counter, OXTR agonist, OXTR potentiator)
CC(Oc1ccc(Cl)cc1)C(=O)Nc1cccc(S(=O)(=O)N2CCCC2)c1 (stereo not drawn)	none (no result: V1aR counter, OXTR agonist, OXTR potentiator)
N#C/C(=C/c1ccc(-c2ccccc2)o1)c1nc(-c2cccs2)cs1	TAAR1 antagonist 55
O=c1c(C(c2ccc(F)cc2)c2c(O)nc3n(c2=O)CCCS3)c(O)nc2n1CCCS2	none
CS(=O)(=O)c1ccc(-c2sc3ccccc3c2C#CCCO)cc1	TAAR1 antagonist 54
COc1ccc(-c2cc(C(=O)Nc3cc(S(N)(=O)=O)ccc3C)c3ccccc3n2)cc1OC	none
CCCCC(=O)NNC(=S)NC(=O)c1ccc([N+](=O)[O-])cc1	none
CCN(CC)c1ccc(/C=C/C(=O)c2ccc(Br)cc2)cc1	V1aR counter 154, TAAR1 antagonist 81, OXTR agonist 143, TAAR1 agonist 138
COc1ccc(N2CCN(C(=O)Cc3csc(NC(=O)Nc4ccccc4OC)n3)CC2)cc1	TAAR1 antagonist 50
C=CCCC1CN(Cc2ccc(OC)cc2)S(=O)(=O)c2c(cccc2Sc2ccc(OC)c(OC)c2)O1 (stereo not drawn)	none (no result: V1aR counter, OXTR agonist, OXTR potentiator)
COc1ccc(CNc2ncnc3c2[nH]c2cc(OC)c(OC)cc23)cc1	none
O=S(=O)(c1ccc(OC(F)(F)F)cc1)N1CCC(O)(c2cccc(C(F)(F)F)c2)CC1	TAAR1 agonist 43.1
Cc1ccsc1CN(C)CC(=O)Nc1ccc([N+](=O)[O-])cc1Cl	TAAR1 antagonist 52
CC(=O)C1=C(C)NC(SCC(=O)c2ccc(F)cc2)=C(C#N)C1c1ccco1 (stereo not drawn)	TAAR1 antagonist 51
Cn1cnnc1SCC(=O)Nc1ccc2nc(SCc3cccc4ccccc34)sc2c1	TAAR1 agonist 41.7
O=C(Nc1cccnc1)Nc1ccc(F)c(Cl)c1	TAAR1 agonist 51.2
COc1ccc(NC(=O)CSc2nc3ccsc3c(=O)n2CCCCCC(=O)O)cc1	TAAR1 antagonist 50
CSCCC(NC(=O)COc1ccccc1)C(=O)N(C)CC(=O)Nc1ccc(Cl)cc1 (stereo not drawn)	none
COc1cc(/C=C2\SC(=S)N(Nc3ccccc3)C2=O)ccc1O	V1aR counter 24, TAAR1 antagonist 57, OXTR agonist 58, TAAR1 agonist 54
C=C(CN(C)C)C(=O)c1ccc(OC2OC(COC(C)=O)C(OC(C)=O)C(OC(C)=O)C2OC(C)=O)cc1 (stereo not drawn)	TAAR1 antagonist 60.1 (no result: V1aR counter, OXTR agonist, OXTR potentiator)
Cn1c(=O)c(S(=O)C2CCCCC2)c(O)c2ccccc21 (stereo not drawn)	none
CCN1/C(=C/C=C/c2oc3ccc4ccccc4c3[n+]2CC)Oc2ccc3ccccc3c21	V1aR counter 45, OXTR agonist 39 (no result: TAAR1 antagonist, TAAR1 agonist)

Source: PubChem
